Experimental data as given in PubChem BioAssay.
The source made the active and inactive calls.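 Rule for the calls, unless noted: active = viability at or under a set limit in both replicates, limit being median viability minus 3 SD (cut at about 48% in these data, passing the limit was not always enough); inconclusive = at or under the limit in just one replicate; inactive = at or above the limit in both replicates.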

Assays:
[1] = reducers of endogenous Her2 protein level, primary screen, SKBR3 breast tumor cells, AlphaScreen, ATP viability (AID 461;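 active = Her2 level under about 52% in both replicate screens, with viability over 70% of control, limit read from the data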;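 for Her2 level: lower value means less Her2 protein in the cells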;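 for viability: percent of carrier control wells set as 100% viability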); settings: 18-24 h, measured here: SKBR3 viability, ATP luminescence, at 10 µM
[2] = target: Receptor tyrosine-protein kinase erbB-2 (Homo sapiens) (UniProt P04626); assay: as above; settings: 18-24 h, at 10 µM, stronger effect = lower value
[3] = SK-BR-3 cell growth inhibitors, pilot screen, 24 h, human (AID 572;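 active = viability at or below 10% of carrier control in both of two separate runs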;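 note: compound exposure lasted between 18 and 24 h rather than exactly 24 h; 100% = carrier-treated control wells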); settings: SK-BR-3 viability, CellTiter-Glo luminescence, at 10 µM, stronger effect = lower value
[4] = HUVEC growth inhibition – cell-based, human, primary screen (AID 575;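 active = viability at or below 30% in both replicate assays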;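 note: 100% = median of untreated cell wells with 0.1% DMSO on each plate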); settings: HUVEC proliferation, CellTiter-Glo luminescence, 72 h; at 10 µM; stronger effect = lower value
Procedure, shortened: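 System: primary human umbilical vein endothelial cells; Quantity: 1250 endothelial cells in each well; Buffer or medium: supplemented EBM, 2% fetal bovine serum; Doses: one dose, 10 µM final, 0.1% DMSO; Incubation: 72 h compound incubation; Technique: ATP-based CellTiter-Glo luminescent read; Evaluation: percent of median DMSO-control luminescence; Controls: vehicle and MePR control wells.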

[5] = growth inhibitors of H69AR lung tumor, primary screen, human, duplicate replicates (AID 580); settings: H69AR lung tumor cells viability, ATP luminescence, 72 h; at 10 µM; stronger effect = lower value;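 note: 100% = mean luminescence of untreated wells and 0% = no signal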
[6] = reversal of MRP1-mediated doxorubicin resistance, pilot screen, H69AR cells, doxorubicin co-treatment (AID 601;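 active = viability loss from added drug above about 55%, and viability with drug at most 40%, in both replicates, limit read from the data, passing the limit was not always enough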); settings: CellTiter-Glo, 72 h, at 10 µM; for differential viability (reversal): stronger effect = higher value
[7] = 384-well plate pilot, post-Golgi transport modulator project, inhibition of yeast transport mutant growth (AID 636; in the data active = inhibition above about 31%); settings: absorbance 615 nm, about 18 h, stronger effect = higher value
[8] = growth suppression of yeast trafficking mutant, preliminary HTS, modulators of trafficking downstream of Golgi apparatus project, 1536-format plate, OD 615 nm (AID 637; in the data active = inhibition above about 30%); settings: yeast transport mutant growth, absorbance 615 nm, 18 h; stronger effect = higher value
[9] = H69AR cells + 2 uM doxorubicin, measured here: viability with 2 uM doxorubicin, stronger effect = lower value
[10] = H69AR cells, compound alone cytotoxicity

Receptor tyrosine-protein kinase erbB-2 (Homo sapiens), sequence (P04626 whole entry, looked up): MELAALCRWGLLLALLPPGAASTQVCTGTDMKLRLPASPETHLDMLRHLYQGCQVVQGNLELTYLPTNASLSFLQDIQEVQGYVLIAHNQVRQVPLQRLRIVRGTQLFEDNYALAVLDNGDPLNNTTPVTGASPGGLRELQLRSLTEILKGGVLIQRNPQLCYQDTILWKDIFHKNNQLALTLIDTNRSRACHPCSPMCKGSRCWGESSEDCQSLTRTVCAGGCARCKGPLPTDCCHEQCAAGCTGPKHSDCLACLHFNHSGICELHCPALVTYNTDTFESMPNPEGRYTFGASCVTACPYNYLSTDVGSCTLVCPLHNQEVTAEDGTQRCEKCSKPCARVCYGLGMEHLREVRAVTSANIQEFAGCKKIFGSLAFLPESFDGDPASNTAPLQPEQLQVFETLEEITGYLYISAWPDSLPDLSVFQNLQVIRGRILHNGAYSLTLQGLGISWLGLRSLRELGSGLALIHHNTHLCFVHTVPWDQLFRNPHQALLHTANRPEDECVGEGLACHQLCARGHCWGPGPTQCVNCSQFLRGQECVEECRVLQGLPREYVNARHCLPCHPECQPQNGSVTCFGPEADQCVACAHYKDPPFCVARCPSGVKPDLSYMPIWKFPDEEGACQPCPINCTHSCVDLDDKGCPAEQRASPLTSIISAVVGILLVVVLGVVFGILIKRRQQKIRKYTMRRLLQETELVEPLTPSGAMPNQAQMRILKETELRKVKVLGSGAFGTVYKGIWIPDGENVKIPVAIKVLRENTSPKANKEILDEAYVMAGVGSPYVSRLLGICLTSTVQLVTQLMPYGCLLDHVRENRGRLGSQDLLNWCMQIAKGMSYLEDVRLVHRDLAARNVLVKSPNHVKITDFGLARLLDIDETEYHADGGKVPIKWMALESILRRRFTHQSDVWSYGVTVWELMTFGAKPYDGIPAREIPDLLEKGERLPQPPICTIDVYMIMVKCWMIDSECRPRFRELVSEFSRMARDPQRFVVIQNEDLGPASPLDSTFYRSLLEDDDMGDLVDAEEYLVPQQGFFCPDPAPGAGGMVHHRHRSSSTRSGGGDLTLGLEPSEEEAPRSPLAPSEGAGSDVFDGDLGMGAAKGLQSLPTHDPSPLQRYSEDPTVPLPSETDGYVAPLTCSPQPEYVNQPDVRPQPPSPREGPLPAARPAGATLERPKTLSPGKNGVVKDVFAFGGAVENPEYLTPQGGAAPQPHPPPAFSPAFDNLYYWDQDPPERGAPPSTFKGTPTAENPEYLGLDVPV

SMILES | viability [1] | Her2 level [2] | viability [3] | viability [4] | viability [5] | differential viability (reversal) ([6]; H69AR cells + 2 uM doxorubicin) | viability [6, 9] | viability [6, 10] | inhibition [7] | inhibition [8]
CCc1nnc(NC(=O)CSc2nnc(CSc3nc(C)cc(C)n3)n2CC)s1 | 100% | 116% (inactive) | 100% (inactive) | 84.1% (inactive) | 88.7% (inactive) | 1.79% (inactive) | 86.9% | 88.7% | 0.77% (inactive) | 22.5% (inactive)
COC(=O)c1cc(OC)c(OC)cc1NC(=O)CCC1CCCC1 | 103% | 95% (inactive) | 103% (inactive) | 88.8% (inactive) | 102% (inactive) | -3.46% (inactive) | 106% | 102% | 0.39% (inactive) | 9.05% (inactive)
COCCOC(=O)c1c(C)nc(SCC(=O)Nc2ccc(OC)cc2)c(C#N)c1-c1ccco1 | 108% | 87.5% (inactive) | 108% (inactive) | 73.9% (inactive) | 91% (inactive) | 14.7% (inactive) | 76.3% | 91% | -2.63% (inactive) | -5.97% (inactive)
Cc1nnc(SCC(=O)N2CCN(S(=O)(=O)c3ccccc3)CC2)[nH]c1=O | 109% | 98.5% (inactive) | 109% (inactive) | 109% (inactive) | 107% (inactive) | 15.5% (inactive) | 91.2% | 107% | -6.67% (inactive) | -2.9% (inactive)
Cn1c(SCC(N)=O)nnc1C1CCN(C(=O)NCc2ccccc2)CC1 | 88% | 103% (inactive) | 88% (inactive) | 93.6% (inactive) | 88.3% (inactive) | 0.425% (inactive) | 87.8% | 88.3% | -3.55% (inactive) | -9.5% (inactive)
O=C(CCC(=O)N(c1cccc(F)c1)C(C(=O)NC1CCCC1)c1ccncc1)Nc1cccnc1 (stereo not given) | 100% | 95.5% (inactive) | 100% (inactive) | 97.1% (inactive) | 91.7% (inactive) | -4.02% (inactive) | 95.8% | 91.7% | -0.8% (inactive) | 2.74% (inactive)
CCOc1ccc(S(=O)(=O)n2nc(C)cc2C)c2ccccc12 | 83.5% | 89.5% (inactive) | 83.5% (inactive) | 71.2% (inactive) | 79.7% (inactive) | 2.17% (inactive) | 77.6% | 79.7% | -1.03% (inactive) | 2% (inactive)
COc1ccc(NC2c3ncccc3C(=O)N2Cc2ccccc2)c(OC)c1 (stereo not given) | 101% | 85.5% (inactive) | 101% (inactive) | 93.8% (inactive) | 95.8% (inactive) | 4.3% (inactive) | 91.5% | 95.8% | -1.56% (inactive) | 1.75% (inactive)
O=C(Nc1ccc(F)cc1F)NC1CC(=O)N(Cc2ccccc2)C1 (stereo not given) | 92.5% | 89.5% (inactive) | 92.5% (inactive) | 109% (inactive) | 95.1% (inactive) | 0.32% (inactive) | 94.8% | 95.1% | 1.78% (inactive) | 26.2% (inactive)
Cc1ccc(-n2ncc3c(=O)[nH]c(SCC(=O)N4CCN(c5ccccc5)CC4)nc32)cc1 | 86% | 77% (inactive) | 86% (inactive) | 92.2% (inactive) | 76.3% (inactive) | 4.85% (inactive) | 71.5% | 76.3% | -5.79% (inactive) | -1.17% (inactive)
CCOc1cc(C(=O)N2CCN(c3ccccc3)CC2)cc(OCC)c1OCC | 98.5% | 97% (inactive) | 98.5% (inactive) | 90.1% (inactive) | 97.2% (inactive) | 3.12% (inactive) | 94% | 97.2% | -4.93% (inactive) | -5.32% (inactive)
O=C(O)CCC1(C(=O)O)OCCc2ccccc21 (stereo not given) | 112% | 83% (inactive) | 112% (inactive) | 107% (inactive) | 97.5% (inactive) | 7.12% (inactive) | 90.3% | 97.5% | -5.54% (inactive) | 2.86% (inactive)
COc1cc2c(cc1OC)C(c1cc(OC)c(OC)c(OC)c1)NCC2 (stereo not given) | 95.5% | 81% (inactive) | 95.5% (inactive) | 92.4% (inactive) | 91.9% (inactive) | -0.03% (inactive) | 91.9% | 91.9% | -3.95% (inactive) | -0.97% (inactive)
COCCSc1nnc(NC(=O)Cc2ccccc2OC)s1 | 106% | 76% (inactive) | 106% (inactive) | 91% (inactive) | 98.9% (inactive) | 7.86% (inactive) | 91% | 98.9% | -5.39% (inactive) | -1.67% (inactive)
CC(=O)Nc1ccc(S(=O)(=O)NCC2CCC(C(=O)NCCCN3CCCC3=O)CC2)cc1 (stereo not given) | 107% | 91.5% (inactive) | 107% (inactive) | 92.4% (inactive) | 94.3% (inactive) | 6.51% (inactive) | 87.8% | 94.3% | -4.13% (inactive) | 1.45% (inactive)
CC(C)(C)C1CCc2[nH]nc(C(=O)O)c2C1 (stereo not given) | 104% | 86.5% (inactive) | 104% (inactive) | 92.3% (inactive) | 98% (inactive) | 3% (inactive) | 95% | 98% | -2.43% (inactive) | 1.11% (inactive)

SMILES | viability [1] | Her2 level [2] | viability [3] | viability [4] | viability [5] | differential viability (reversal) ([6]; H69AR cells + 2 uM doxorubicin) | viability [6, 9] | viability [6, 10] | inhibition [7] | inhibition [8]
COc1cc(C(=O)N2CCC(NC(=O)C(Cc3ccc(C)cc3)NC(C)=O)CC2)cc(OC)c1OC (stereo not given) | 92% | 86% (inactive) | 92% (inactive) | 97.8% (inactive) | 98% (inactive) | 7.71% (inactive) | 90.3% | 98% | -2.84% (inactive) | 0.16% (inactive)
O=C(O)COc1ccc2occ(C(=O)c3ccccc3)c2c1 | 102% | 95.5% (inactive) | 102% (inactive) | 100% (inactive) | 93.9% (inactive) | 1.01% (inactive) | 92.9% | 93.9% | -3.55% (inactive) | 7.21% (inactive)
Cc1nc(C)c(C(=O)C2=C(O)C(=O)N(CCN3CCOCC3)C2c2cccnc2)s1 (stereo not given) | 104% | 93% (inactive) | 104% (inactive) | 99.1% (inactive) | 97.4% (inactive) | 10.4% (inactive) | 87% | 97.4% | -3.95% (inactive) | 12.9% (inactive)
COc1ccccc1C(=O)n1nc(-c2ccccc2)nc1N | 91% | 90% (inactive) | 91% (inactive) | 110% (inactive) | 87.9% (inactive) | -2.62% (inactive) | 90.5% | 87.9% | -3.29% (inactive) | 3.77% (inactive)
CCOc1ccc(C(=O)N2CCC(C(=O)c3ccc4c(c3)OCCO4)CC2)cc1 | 84.5% | 79.5% (inactive) | 84.5% (inactive) | 77.8% (inactive) | 86.3% (inactive) | 0.19% (inactive) | 86.1% | 86.3% | -4.61% (inactive) | -6.91% (inactive)
Cc1c(C(=O)OCC(C)C)[nH]c2c1C(=O)CC(c1ccco1)C2 (stereo not given) | 80.5% | 58% (inactive) | 80.5% (inactive) | 18.5% (active) | 24.1% (active) | -22.6% (inactive) | 46.6% | 24.1% | -1.2% (inactive) | -3.28% (inactive)
COc1cc(C)nc(OCCNC(=O)COc2ccc(Cl)cc2C)n1 | 96.5% | 100% (inactive) | 96.5% (inactive) | 95.2% (inactive) | 107% (inactive) | 8.69% (inactive) | 98% | 107% | -0.93% (inactive) | 1.64% (inactive)
O=C(CSc1nnc(-c2ccccc2F)o1)OCc1ccccc1 | 83.5% | 88.5% (inactive) | 83.5% (inactive) | 102% (inactive) | 102% (inactive) | 17.8% (inactive) | 84.3% | 102% | -5.68% (inactive) | 2.95% (inactive)
COC(=O)c1ccc(CSc2nnc(-c3ccncc3)o2)o1 | 110% | 69% (inactive) | 110% (inactive) | 87.8% (inactive) | 100% (inactive) | 4.48% (inactive) | 95.8% | 100% | -4.8% (inactive) | 1.48% (inactive)
O=C(CCn1c(=O)sc2ccccc21)Nc1cccnc1 | 104% | 92% (inactive) | 104% (inactive) | 96.8% (inactive) | 99.6% (inactive) | 8.59% (inactive) | 91% | 99.6% | -3.87% (inactive) | 1.48% (inactive)
O=C(CSc1ncnc2sc3c(c12)CCCCC3)NCc1ccco1 | 92.5% | 61% (inactive) | 92.5% (inactive) | 41.3% (inactive) | 18% (active) | -52.1% (inactive) | 70.1% | 18% | -2.63% (inactive) | -3.65% (inactive)
Cc1cc(C)cc(NC(=O)C2CCCN(c3nccc(C)n3)C2)c1 (stereo not given) | 85% | 101% (inactive) | 85% (inactive) | 84% (inactive) | 104% (inactive) | 12.9% (inactive) | 91.1% | 104% | 0.91% (inactive) | -5.25% (inactive)
O=C(OC1CCOC1=O)c1ccc2ccccc2n1 (stereo not given) | 98.5% | 85% (inactive) | 98.5% (inactive) | 101% (inactive) | 102% (inactive) | 9.04% (inactive) | 93.4% | 102% | -6.93% (inactive) | 1.75% (inactive)
O=C(Cc1c(O)c2ccccc2[nH]c1=O)NCc1ccc(F)cc1 | 121% | 87.5% (inactive) | 121% (inactive) | 90.5% (inactive) | 91.3% (inactive) | 2.8% (inactive) | 88.5% | 91.3% | -4.87% (inactive) | 10% (inactive)
O=C(Nc1ccc(Cc2ccc(NC(=O)N3CCOCC3)cc2)cc1)N1CCOCC1 | 97% | 94% (inactive) | 97% (inactive) | 90.1% (inactive) | 98.5% (inactive) | 15.7% (inactive) | 82.8% | 98.5% | -4.87% (inactive) | -1.17% (inactive)
CC(=O)Nc1cccc(OCC(O)Cn2cnc3ccccc32)c1 (stereo not given) | 128% | 110% (inactive) | 128% (inactive) | 90% (inactive) | 97.9% (inactive) | 5.28% (inactive) | 92.7% | 97.9% | -0.14% (inactive) | 7.14% (inactive)
